Data set [1] is described as follows: Steroid pharmacokinetics after i.v. or s.c. administration. Type of data set: in vivo, CD1 mice. The conditions noted are these: CD1, mouse, plasma, iv. In short, it runs like this:
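CD1 mice (n = 4) received steroid i.v. or s.c. intrascapularly. Parent steroid was given in 0.6% ethanol in PBS; ester prodrugs were given within hFGF21 mRNA MC3 LNPs. Serial saphenous blood was drawn, with a terminal sample at 24 h. Parent steroid in plasma was quantified by UPLC–triple quadrupole MS.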

Data set [2] relates to hFGF21 protein. The data set is classed as in vivo. Conditions: prodrug incorporated into the MC3 LNP, s.c., 0.3 mg/kg mRNA, CD1 mice. In short, it runs like this:
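CD1 mice (n = 5) under light isoflurane received hFGF21 mRNA in MC3 LNPs (0.3 mg/kg mRNA) s.c. intrascapularly at 5 mL/kg. LNPs were with or without steroid ester prodrug at a prodrug steroid/mRNA weight ratio of 1:1. Saphenous blood was taken at 2, 5, 8 and 24 h. Plasma (3,000 × g, 10 min, 4°C) hFGF21 was measured by multiplex Luminex. AUC2–24 h was reported as a geometric mean.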

One may read the half-life as how long it takes for the measured level to halve. A higher half-life goes with slow loss. `CCCC1O[C@@H]2C[C@H]3[C@@H]4CCC5=CC(=O)C=C[C@]5(C)[C@H]4[C@@H](O)C[C@]3(C)[C@]2(C(=O)CO)O1` (stereo partly drawn) [Budesonide parent, budesonide]: the clearance in data set [1] is 121 mL/min/kg. Besides, in data set [1] (Half-life in plasma, i.v. administration, CD1 mice), the half-life is roughly 40 min.

As for `CCCCCCCCCCCCCC(=O)OCC(=O)[C@@]12O[C@H](CCC)O[C@@H]1C[C@H]1[C@@H]3C[C@H](F)C4=CC(=O)CC[C@]4(C)[C@@]3(F)[C@@H](O)C[C@@]12C` [Rofleponide-C14], in data set [2], the “Fold increase of hFGF21 AUC2–24 h versus MC3 LNP without steroid” value stood at 3.8 fold.

Source of the values: article PMC8039535 (Molecular Therapy. Nucleic Acids, 2021).
